Key:
[1] = biological target: T1, NAD-dependent protein deacylase sirtuin-6 (Homo sapiens, UniProt Q8N6T7); assay: Activation of N-terminal his-tagged human SIRT6 expressed in Escherichia coli M15 [pREP4] assessed as increase in peptide demyristoylation at 20 uM incubated for 120 mins using Ac-EALPKK(Myr)-AMC substrate by FDL assay relative to control
Summary of the method: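 Demyristoylation: 1 µM recombinant SIRT6 preincubated with compound for 20 min at 37 °C in 50 mM Tris-HCl pH 8.0, BSA 1 mg/mL, 1 mM DTT, with 10 µM Ac-EALPKK(Myr)-AMC. Started with 1 mM NAD and run 120 min at 37 °C. Developed 120 min at 37 °C with 5 mg/mL trypsin/8 mM nicotinamide. Fluorescence read. Mean ± s.d., triplicate wells, three independent experiments.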

[2] = biological target: T1, NAD-dependent protein deacylase sirtuin-6; assay: Activation of N-terminal his-tagged human SIRT6 expressed in Escherichia coli M15 [pREP4] assessed as increase in peptide demyristoylation incubated for 120 mins using Ac-EALPKK(Myr)-AMC substrate by FDL assay relative to control
Summary of the method: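 Demyristoylation: 1 µM recombinant SIRT6 preincubated with compound for 20 min at 37 °C in 50 mM Tris-HCl pH 8.0, BSA 1 mg/mL, 1 mM DTT, with 10 µM Ac-EALPKK(Myr)-AMC. Fluorescence read. Mean ± s.d., triplicate wells, three independent experiments.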

T1 sequence (Q8N6T7 whole entry): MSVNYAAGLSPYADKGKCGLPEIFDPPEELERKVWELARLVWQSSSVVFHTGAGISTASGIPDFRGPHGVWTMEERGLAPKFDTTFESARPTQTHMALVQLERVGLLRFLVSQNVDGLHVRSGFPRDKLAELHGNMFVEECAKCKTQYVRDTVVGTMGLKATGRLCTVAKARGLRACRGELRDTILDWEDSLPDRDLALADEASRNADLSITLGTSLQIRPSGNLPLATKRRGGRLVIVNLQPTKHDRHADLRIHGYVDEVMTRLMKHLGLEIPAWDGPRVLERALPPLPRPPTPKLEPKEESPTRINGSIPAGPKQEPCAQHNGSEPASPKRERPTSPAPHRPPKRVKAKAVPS

Row | SMILES | Activity [1] | EC1.5 [2]
1 | COc1ccc(-c2cc(C(=O)Nc3ccc(C(C)(C)C)cc3)c3ccccc3n2)cc1OC | 124% | 
2 | COc1ccc(-c2cc(C(=O)Nc3cc(O)c(C(C)(C)C)cc3C(C)(C)C)c3ccccc3n2)cc1OC | 88.6% | 
3 | COc1ccc(-c2cc(C(=O)Nc3ccc(Oc4ccccc4)cc3)c3ccccc3n2)cc1OC | 239% | 6.47 µM
4 | COc1ccc(-c2cc(C(=O)Nc3ccc(S(N)(=O)=O)cc3)c3ccccc3n2)cc1OC | 131% | 
5 | COc1cc([N+](=O)[O-])ccc1NC(=O)c1cc(-c2ccc(OC)c(OC)c2)nc2ccccc12 | 101% | 
6 | COc1ccc(-c2cc(C(=O)Nc3cccc4ccccc34)c3ccccc3n2)cc1OC | 327% | 7.44 µM
7 | Cc1ccc(CNC(=O)c2cc(-c3cc4ccccc4o3)nc3ccccc23)cc1 | 208% | 14.5 µM
8 | CCOc1ccc(NC(=O)c2cc(-c3cc4ccccc4o3)nc3ccccc23)cc1 | 109% | 
9 | O=C(Nc1cccc(F)c1)c1cc(-c2cc3ccccc3o2)nc2ccccc12 | 216% | 4.86 µM
10 | COc1ccc(-c2cc(C(=O)Nc3ccc4ccccc4c3)c3ccccc3n2)cc1OC | 139% | 
11 | COc1ccc(NC(=O)c2cc(-c3ccc(OC)c(OC)c3)nc3ccccc23)c([N+](=O)[O-])c1 | 87.2% | 
12 | COc1ccc(-c2cc(C(=O)NC3CCCC3)c3ccccc3n2)cc1OC | 124% | 
13 | O=C(NC(c1ccccc1)c1ccccn1)c1cc(-c2cc3ccccc3o2)nc2ccccc12 (stereo not drawn) | 321% | 7.59 µM
14 | COc1ccc(-c2cc(C(=O)Nc3cccc(F)c3)c3ccccc3n2)cc1OC | 142% | 
15 | COc1ccc(-c2cc(C(=O)NCc3ccc(C)cc3)c3ccccc3n2)cc1OC | 225% | 7.78 µM
16 | O=C(NCc1ccc(F)cc1)c1cc(-c2cc3ccccc3o2)nc2ccccc12 | 482% | 2.19 µM
17 | COC(=O)[C@H]1C2CCC(CC2)[C@@H]1NC(=O)c1cc(-c2ccc(OC)c(OC)c2)nc2ccccc12 | 128% | 
18 | CCN(CC)c1ccc(NC(=O)c2cc(-c3ccc(OC)c(OC)c3)nc3ccccc23)cc1 | 83.3% | 
19 | COc1ccc(-c2cc(C(=O)Nc3ccc(Cl)cc3)c3ccccc3n2)cc1OC | 98.7% | 
20 | COc1ccc(-c2cc(C(=O)Nc3ccc(F)c([N+](=O)[O-])c3)c3ccccc3n2)cc1OC | 96.9% | 
21 | COc1ccc(-c2cc(C(=O)Nc3c(C)cc(C)cc3C)c3ccccc3n2)cc1OC | 284% | 4.77 µM
22 | CCOC(=O)c1ccccc1NC(=O)c1cc(-c2ccc(OC)c(OC)c2)nc2ccccc12 | 118% | 

Row | SMILES | Activity [1] | EC1.5 [2]
23 | COc1ccc(-c2cc(C(=O)NCc3ccc(F)cc3)c3ccccc3n2)cc1OC | 168% | 19.5 µM
24 | CCOc1ccccc1NC(=O)c1cc(-c2ccc(OC)c(OC)c2)nc2ccccc12 | 95.2% | 
25 | O=C(NCc1ccc(Cl)c(Cl)c1)c1cc(-c2cc3ccccc3o2)nc2ccccc12 | 314% | 5.91 µM
26 | COc1ccc(-c2cc(C(=O)NCc3ccccc3)c3ccccc3n2)cc1OC | 107% | 
27 | CCOc1ccc(NC(=O)c2cc(-c3ccc(OC)c(OC)c3)nc3ccccc23)cc1 | 166% | 10.3 µM
28 | CCCNC(=O)c1cc(-c2ccc(OC)c(OC)c2)nc2ccccc12 | 99% | 
29 | O=C(Nc1cccc2ccccc12)c1cc(-c2cc3ccccc3o2)nc2ccccc12 | 119% | 
30 | COc1ccc(-c2cc(C(=O)Nc3ccc(F)cc3)c3ccccc3n2)cc1OC | 104% | 
31 | COC(=O)c1c(-c2ccc(C)cc2)csc1NC(=O)c1cc(-c2ccc(OC)c(OC)c2)nc2ccccc12 | 82.9% | 
32 | COC(=O)c1c(NC(=O)c2cc(-c3ccc(OC)c(OC)c3)nc3ccccc23)sc2c1CCCC2 | 95.2% | 
33 | COc1cccc(NC(=O)c2cc(-c3ccc(OC)c(OC)c3)nc3ccccc23)c1 | 115% | 
34 | COc1ccc(-c2cc(C(=O)Nc3nc(-c4ccc(Cl)cc4)cs3)c3ccccc3n2)cc1OC | 91% | 
35 | O=C(Nc1ccc(Oc2ccccc2)cc1)c1cc(-c2cc3ccccc3o2)nc2ccccc12 | 118% | 
36 | COc1ccc(-c2cc(C(=O)Nc3ccccc3Br)c3ccccc3n2)cc1OC | 128% | 
37 | CCOC(=O)c1sc(NC(=O)c2cc(-c3ccc(OC)c(OC)c3)nc3ccccc23)nc1C | 90.3% | 
38 | COc1ccc(-c2cc(C(=O)N3CCN(C)CC3)c3ccccc3n2)cc1OC | 105% | 
39 | COC(=O)c1c(NC(=O)c2cc(-c3ccc(OC)c(OC)c3)nc3ccccc23)sc(C)c1C | 101% | 
40 | COc1cc(NC(=O)c2cc(-c3ccc(OC)c(OC)c3)nc3ccccc23)cc(OC)c1 | 103% | 
41 | COc1ccc(-c2cc(C(=O)NC34CC5CC(CC(O)(C5)C3)C4)c3ccccc3n2)cc1OC | 86.1% | 
42 | COc1ccc(-c2cc(C(=O)Nc3nc4ccc(S(C)(=O)=O)cc4s3)c3ccccc3n2)cc1OC | 83.4% | 
43 | COc1ccc(-c2cc(C(=O)Nc3sc(C)c(C)c3C#N)c3ccccc3n2)cc1OC | 95.1% | 

More lines, now with the values ahead:

Row | Activity [1] | EC1.5 [2] | SMILES
44 | 92.4% |  | COc1ccc(-c2cc(C(=O)Nc3ccccc3F)c3ccccc3n2)cc1OC
45 | 430% | 3.11 µM | O=C(Nc1cc(C(F)(F)F)cc(C(F)(F)F)c1)c1cc(-c2cc3ccccc3o2)nc2ccccc12
46 | 104% |  | COc1ccc(-c2cc(C(=O)Nc3cccc(Cl)c3)c3ccccc3n2)cc1OC
47 | 141% |  | Cc1ccc(-c2cc(C(=O)Nc3cc(C(F)(F)F)ccc3Cl)c3ccccc3n2)s1
48 | 228% | 14.9 µM | O=C(Nc1cc(C(F)(F)F)ccc1Cl)c1cc(-c2ccc3c(c2)OCO3)nc2ccccc12
49 | 142% |  | COc1ccc(-c2cc(C(=O)Nc3ccc(C(F)(F)F)cc3)c3ccccc3n2)cc1OC
50 | 130% |  | O=C(Nc1cc(C(F)(F)F)ccc1Cl)c1cc(-c2cccs2)nc2ccccc12
51 | 287% | 4.96 µM | O=C(Nc1ccc(C(F)(F)F)cc1Cl)c1cc(-c2cc3ccccc3o2)nc2ccccc12
52 | 315% | 3.71 µM | Cc1cc(C)c(NC(=O)c2cc(-c3cc4ccccc4o3)nc3ccccc23)c(C)c1
53 | 313% | 5.61 µM | COc1ccc(-c2cc(C(=O)Nc3cc(C)ccc3C)c3ccccc3n2)cc1OC
54 | 163% | 20.7 µM | COc1ccc(-c2cc(C(=O)Nc3cc(C(F)(F)F)ccc3Cl)c3ccccc3n2)cc1
55 | 762% | 0.85 µM | O=C(Nc1cc(C(F)(F)F)ccc1Cl)c1cc(-c2cc3ccccc3o2)nc2ccccc12
56 | 105% |  | COc1ccc(-c2cc(C(=O)Nc3ccccc3Cl)c3ccccc3n2)cc1OC
57 | 98.2% |  | COc1ccc(-c2cc(C(=O)Nc3cc([N+](=O)[O-])ccc3Cl)c3ccccc3n2)cc1OC
58 | 76.4% |  | O=C(Nc1cc(C(F)(F)F)ccc1Cl)c1cc(C2CCCC2)nc2ccccc12
59 | 260% | 8.14 µM | COc1ccc(-c2cc(C(=O)NCc3ccc(Cl)c(Cl)c3)c3ccccc3n2)cc1OC
60 | 85.6% |  | O=C(Nc1cc(C(F)(F)F)ccc1Cl)c1cc(-c2cccnc2)nc2ccccc12
61 | 335% | 5.17 µM | O=C(Nc1ccc(C(F)(F)F)cc1)c1cc(-c2cc3ccccc3o2)nc2ccccc12
62 | 321% | 5.96 µM | COc1cccc2cc(-c3cc(C(=O)Nc4cc(C(F)(F)F)ccc4Cl)c4ccccc4n3)oc12

Row | Activity [1] | EC1.5 [2] | SMILES
63 | 349% | 3.47 µM | Cc1ccc(C)c(NC(=O)c2cc(-c3cc4ccccc4o3)nc3ccccc23)c1
64 | 181% | 7.53 µM | COc1ccc(-c2cc(C(=O)Nc3ccc(C(F)(F)F)cc3Cl)c3ccccc3n2)cc1OC
65 | 65.7% |  | COc1ccc(-c2cc(C(=O)Nc3ccc(F)cc3[N+](=O)[O-])c3ccccc3n2)cc1OC
66 | 91.2% |  | COc1ccc(-c2cc(C(=O)Nc3cc(C(F)(F)F)ccc3Cl)c3ccccc3n2)cc1F
67 | 109% |  | Cc1ccc(-c2cc(C(=O)Nc3cc(C(F)(F)F)ccc3Cl)c3ccccc3n2)cc1
68 | 224% | 5.97 µM | COc1ccc(-c2cc(C(=O)Nc3cccc(Cl)c3Cl)c3ccccc3n2)cc1OC
69 | 184% | 18.6 µM | Cc1ccc(-c2cc(C(=O)Nc3cc(C(F)(F)F)ccc3Cl)c3ccccc3n2)o1
70 | 141% |  | O=C(Nc1cc(C(F)(F)F)ccc1Cl)c1cc(-c2ccco2)nc2ccccc12
71 | 109% |  | O=C(Nc1ccc(Cl)c(Cl)c1)c1cc(-c2cc3ccccc3o2)nc2ccccc12
72 | 117% |  | COc1ccc(-c2cc(C(=O)Nc3ccc(C)c(Cl)c3)c3ccccc3n2)cc1OC
73 | 108% |  | COc1ccc(-c2cc(C(=O)Nc3ccc(F)c(Cl)c3)c3ccccc3n2)cc1OC
74 | 101% |  | COc1ccc(-c2cc(C(=O)Nc3ccc(F)c(F)c3)c3ccccc3n2)cc1OC
75 | 159% | 29.4 µM | O=C(Nc1cc(C(F)(F)F)ccc1Cl)c1cc(-c2ccc3c(c2)OCCO3)nc2ccccc12
76 | 95.5% |  | COc1ccc(-c2cc(C(=O)Nc3cc(S(N)(=O)=O)ccc3C)c3ccccc3n2)cc1OC
77 | 92.3% |  | Cc1ccc(-c2cc(C(=O)Nc3cc(C(F)(F)F)ccc3Cl)c3ccccc3n2)c(C)c1
78 | 365% | 2.84 µM | COc1ccc(-c2cc(C(=O)Nc3cc(C(F)(F)F)ccc3Cl)c3ccccc3n2)cc1OC
79 | 98.3% |  | COc1ccc(-c2cc(C(=O)Nc3ccc(C)cc3)c3ccccc3n2)cc1OC
80 | 82.4% |  | O=C(Nc1cc(C(F)(F)F)ccc1Cl)c1cc(C2CCCCC2)nc2ccccc12
81 | 131% |  | COc1ccc(-c2cc(C(=O)Nc3cc(C(C)C)ccc3C)c3ccccc3n2)cc1OC

— ChEMBL document CHEMBL4622973, “Discovery of Potent Small-Molecule SIRT6 Activators: Structure-Activity Relationship and Anti-Pancreatic Ductal Adenocarcinoma Activity” (J Med Chem, 2020)
